CASP6 VEID inh = caspase-6 (human) enzyme inhibition. P55212. purified caspase-6, Z-VEID-R110 cleavage fluorescence. inhibition, % at 12.5 µM. 350,000 compounds, 0.53% hits. AID 686996;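 active = mean inhibition across replicates at least about 35%, with every replicate also reaching that limit, limit read from the data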;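 note: 0% = median of neutral control wells and 100% = no fluorescence left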
Target sequence (P55212 24-179 limits assumed): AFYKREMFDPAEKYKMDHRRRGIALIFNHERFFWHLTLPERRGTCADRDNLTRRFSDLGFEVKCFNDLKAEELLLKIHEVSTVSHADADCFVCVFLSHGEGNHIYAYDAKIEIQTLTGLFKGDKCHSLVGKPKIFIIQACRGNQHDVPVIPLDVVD
Target sequence (P55212 194-293 limits assumed): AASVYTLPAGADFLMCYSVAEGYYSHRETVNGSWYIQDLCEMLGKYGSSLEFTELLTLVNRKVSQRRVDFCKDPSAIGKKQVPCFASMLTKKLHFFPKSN
MBD2 inh = blocks human MBD2 binding to methylated DNA; TR-FRET, MBD2 binding to methylated oligonucleotide; AID 686964; Q9UBB5; 370,000 compounds, 0.31% hits; inhibition, % at 4.4 µM; in the data active = inhibition above about 13%
TDP2 inh = TDP2 (human) inhibition, absorbance primary screen; O95551; recombinant TDP2, T5PNP hydrolysis, p-nitrophenol absorbance 415 nm; inhibition, % at 12.8 µM; 370,000 compounds, 0.34% hits; AID 720702;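 active = inhibition above the mean of all tested compounds plus 3 SD, set per campaign, cut at about 25% in these data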;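 note: 0% = DMSO with enzyme and 100% = buffer with substrate but no TDP2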
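Assay system: recombinant human TDP2 / Reagent: T5PNP substrate at 5 mM, a TopII-DNA adduct mimic / Measured by: epi absorbance from released p-nitrophenol / Evaluation: % inhibition relative to enzyme-containing and enzyme-free wells / Control set: enzyme-free and DMSO wells / Replicates: each compound tested once, singlicate / Schedule: enzyme reaction with compound for 2 h at 37 °C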
NSD2 HMT inh = NSD2 (human) methyltransferase inhibition | O96028 | NSD2 peptide methylation, AlphaScreen, 120 min | inhibition, % at 12.5 µM | 310,000 compounds, 0.54% hits | AID 743445; in the data active = inhibition above about 50%
LEDGF integ inh = blocks HIV-1 LEDGF/p75-dependent DNA integration. inhibition, % at 3.7 µM. 370,000 compounds, 0.64% hits. TR-FRET IN-LEDGF/p75 DNA integration, Eu/Cy5. AID 743269;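 active = inhibition above the screen-wide mean plus 3 SD, cut at about 13% in these data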;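 note: signal is the Cy5 over europium emission ratio at 671 and 618 nm; 0% = plate median of compound wells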
UHRF1 binding = UHRF1 methyl-DNA binding inhibition | Q96T88 | inhibition, % at 4.4 µM | UHRF1 binding to methylated oligo, TR-FRET | 370,000 compounds, 0.75% hits; in the data active = inhibition above about 21%;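 note: UHRF1 SRA domain binding a hemimethylated CpG hairpin DNA probe; 0% = median of test compound wells and 100% = reference inhibitor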
Alpha artifact = counter-screen for NSD2 inhibitors: AlphaScreen artifacts. shares compounds with NSD2 HMT inh. AlphaScreen artifact counterscreen, preloaded methylated H4 peptide. AC35, µM (titrated, usually from 10 µM), without a hit: at the top dose activity change, negative = signal loss. 1,500 compounds, 9.4% hits. AID 1053174; call rule not given here
* = called active by the depositor; nt = not tested or not shown. Rows were chosen to be rich in hits. Some 1.8% of all compounds tested hit in one or more screens of this group.

SMILES	CASP6 VEID inh	MBD2 inh	TDP2 inh	NSD2 HMT inh	LEDGF integ inh	UHRF1 binding	Alpha artifact
CCOc1ccc(NC(=O)CSc2nc3ccccc3c(=O)n2CCCC(=O)N2CCCC2)cc1	nt	3	-4	118*	2	0	3%
CC1CCc2c(sc(NC(=O)c3ccco3)c2C(=O)O)C1 (stereo not drawn)	-3	-3	-10	-1	-1	3	nt
O=C(NCCCN1CCCC1=O)Nc1ccc(Cl)cc1Cl	1	4	-6	50*	3	-1	0%
COc1ccc(NC(=O)Nc2cccc3c2O[C@@H](CN(C)C(=O)Nc2c(C)noc2C)[C@H](C)CN([C@@H](C)CO)C3=O)cc1	-4	nt	nt	nt	nt	nt	nt
COc1ccc(C2CC(=O)c3c(C)nc(N4CCN(c5ccccc5)CC4)nc3C2)cc1 (stereo not drawn)	nt	-5	8	53*	0	-2	-6%
CCOC(=O)CC(NS(=O)(=O)c1ccc2[nH]cc(C(=O)O)c(=O)c2c1)c1ccc(OCC)c(OC)c1 (stereo not drawn)	54*	9	8	68*	6	19	-1%
COc1cccc(CNC(=O)CSc2nnc3c(n2)[nH]c2ccc(OC)cc23)c1	-1	-7	-24	nt	2	3	nt
CCOc1ccc(N)cc1OC	19	4	23	56*	-4	-3	0%
CO[C@H]1CN(C)C(=O)c2ccc(NC(=O)NC(C)C)cc2OC[C@@H](C)N(C(=O)CN(C)C)C[C@@H]1C	-1	nt	nt	nt	nt	nt	nt
CN(C)CC(=O)Nc1ccc2c(c1)[C@@H]1C[C@H](CC(=O)N3CCc4ccccc4C3)O[C@@H](CO)[C@@H]1O2	0	nt	nt	nt	nt	nt	nt
O=C(OCc1ccc(Cl)c(Cl)c1)c1cccnc1Cl	-7	-2	7	107*	5	-1	-6%
N=C1/C(=C\c2ccc(Br)o2)C(=O)N=C2SC(CC(=O)N3CCOCC3)=NN12	61*	0	5	94*	22*	18	-11%
CCCc1[nH]n(-c2nc3ccccc3s2)c(=O)c1C=NCCCN(CC)CC	-47	-2	11	54*	2	0	1%
COc1ccc(CNC(=O)C[C@@H]2C[C@H]3c4cc(NC(=O)NC5CCCC5)ccc4O[C@H]3[C@@H](CO)O2)cc1	2	nt	nt	nt	nt	nt	nt
Cc1ccccc1-c1nnc2n1N=C(c1ccc(O)c(O)c1)CS2	nt	-2	-2	69*	-4	5	-8%
CO[C@H]1O[C@H](CO)[C@@H](OC(=O)Nc2ccccc2-c2ccccc2)[C@H](OC(=O)Nc2ccccc2-c2ccccc2)[C@@H]1OC(=O)Nc1ccccc1-c1ccccc1	9	nt	nt	nt	nt	nt	nt
Oc1ccc(/C=N/N(c2ccccc2)c2ccccc2)cc1O	14	3	-7	20	2	1	nt
CNC(=O)c1ccc(-c2cc(C(F)(F)F)nn2C)s1	1	4	-1	60*	-1	0	-2%
c1ccc(CN2CCN(Cc3c[nH]c4ccccc34)CC2)cc1	-1	2	1	1	3	0	nt
C/C(NCCc1ccccc1)=C1/CCOC1=O	0	2	9	65*	2	1	-6%
Cc1ccc(S(=O)(=O)N(C)C[C@@H]2Oc3ccc(N(C)C)cc3CC(=O)N([C@@H](C)CO)C[C@H]2C)cc1	0	nt	nt	nt	nt	nt	nt
CC1C=CC=CC=CC=CC=CC=CC=CC(OC2OC(C)C(O)C(N)C2O)CC2OC(O)(CC(O)CC(O)C(O)CCC(O)CC(O)CC(=O)OC(C)C(C)C1O)CC(O)C2C(=O)O (stereo not drawn)	nt	nt	nt	5	nt	nt	nt
CNC[C@@H]1Oc2c(NS(=O)(=O)c3ccc(OC)cc3)cccc2C(=O)N([C@H](C)CO)C[C@H]1C	-5	nt	nt	nt	nt	nt	nt
Cc1cc(C)c(S(=O)(=O)N2CCCOC2CNC(=O)C(=O)NCc2cccnc2)c(C)c1 (stereo not drawn)	0	-3	0	0	-6	-1	nt
Cc1cc(C)n(CCC(=O)N2CCN(S(=O)(=O)c3ccccc3)CC2)n1	2	4	-3	54*	2	-2	0%
CCCCN(CC)CCNC(=O)CN(C)S(=O)(=O)c1ccc2c(c1)c(=O)n(C)c(=O)n2C	nt	3	-2	61*	2	1	-4%
